Data taken from ChEMBL document CHEMBL5038575, “Novel Functionalized Cannabinoid Receptor Probes: Development of Exceptionally Potent Agonists” (J Med Chem, 2021).
Calls of active or inactive are those of the source. The rule behind the calls is not given here.

Each compound was assayed against Cannabinoid receptor 1 (Rattus norvegicus, UniProt P20272) (assay: Displacement of [3H]CP55940 from rat brain membrane CB1 receptor assessed as inhibition constant incubated for 1 hr by TopCount scintillation counting method). Conditions: not given.
Chain of Cannabinoid receptor 1 (Rattus norvegicus, UniProt P20272) (P20272 whole entry): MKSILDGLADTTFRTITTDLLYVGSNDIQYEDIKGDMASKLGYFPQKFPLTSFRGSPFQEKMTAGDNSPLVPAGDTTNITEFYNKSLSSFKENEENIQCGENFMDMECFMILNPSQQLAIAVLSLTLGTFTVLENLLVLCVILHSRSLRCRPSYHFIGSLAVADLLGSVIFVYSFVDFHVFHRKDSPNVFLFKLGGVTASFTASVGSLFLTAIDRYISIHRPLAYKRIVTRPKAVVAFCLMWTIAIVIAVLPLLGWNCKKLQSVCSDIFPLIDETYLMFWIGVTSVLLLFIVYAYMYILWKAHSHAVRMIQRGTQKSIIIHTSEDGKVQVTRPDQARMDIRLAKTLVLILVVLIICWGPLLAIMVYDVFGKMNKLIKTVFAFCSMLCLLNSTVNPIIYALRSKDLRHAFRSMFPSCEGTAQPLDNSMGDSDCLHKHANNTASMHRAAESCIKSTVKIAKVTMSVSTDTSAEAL
Format: cell membranes
Outline: (§1)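 Competition binding against [³H]CP-55,940. CB1 from rat brain membranes; CB2 from membranes of HEK293 cells expressing mouse or human CB2. IC50 obtained by nonlinear regression and converted to Ki. Three independent experiments in triplicate; mean with SEM.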

For `CC1(C)Oc2cc(C3(CCCCCCCC#N)CCCC3)cc(O)c2[C@@H]2C[C@H](CN=[N+]=[N-])CC[C@H]21`, which Ki is on record?
The Ki was 0.3 nM.

With `CC1(C)Oc2cc(C3(CCCCCCN=[N+]=[N-])CCCC3)cc(O)c2[C@@H]2C[C@H](CO)CC[C@H]21` as the compound, how does the Ki read?
The Ki was 0.4 nM.

With `CC1(C)Oc2cc(C3(CCCCCCC#N)CCCC3)cc(O)c2[C@@H]2C[C@H](CO)CC[C@H]21` as the compound, how does the Ki read?
Its Ki is 0.8 nM.

For `CCCCCCC(C)(C)c1cc(O)c2c(c1)OC(C)(C)[C@@H]1CC[C@@H](CO)C[C@@H]21`, which Ki is on record?
Its Ki is 3 nM.

These compounds were tested against Cannabinoid receptor 2 (Mus musculus, UniProt P47936) (assay: Displacement of [3H]CP55940 from mouse CB2 expressed in HEK293 cell membrane assessed as inhibition constant incubated for 1 hr by TopCount scintillation counting method). Conditions: not given.
Chain of Cannabinoid receptor 2 (Mus musculus, UniProt P47936) (P47936 whole entry): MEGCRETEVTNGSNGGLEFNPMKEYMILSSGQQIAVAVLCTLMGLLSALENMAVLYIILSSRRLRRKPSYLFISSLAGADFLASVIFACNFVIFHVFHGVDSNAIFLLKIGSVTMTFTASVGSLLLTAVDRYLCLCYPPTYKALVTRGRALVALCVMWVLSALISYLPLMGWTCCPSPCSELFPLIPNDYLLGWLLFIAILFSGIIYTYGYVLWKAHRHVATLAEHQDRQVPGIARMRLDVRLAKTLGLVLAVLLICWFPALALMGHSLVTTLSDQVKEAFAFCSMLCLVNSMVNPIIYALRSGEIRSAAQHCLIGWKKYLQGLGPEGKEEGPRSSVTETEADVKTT
Format: cell membranes
Outline: as §1

How did the Ki turn out when `CC1(C)Oc2cc(C3(CCCCCCCC#N)CCCC3)cc(O)c2[C@@H]2C[C@H](CN=[N+]=[N-])CC[C@H]21` was run?
Its Ki is 1.4 nM.

Which Ki does the source give for `CC1(C)Oc2cc(C3(CCCCCCN=[N+]=[N-])CCCC3)cc(O)c2[C@@H]2C[C@H](CO)CC[C@H]21` here?
The Ki was 0.8 nM.

How did the Ki turn out when `CC1(C)Oc2cc(C3(CCCCCCC#N)CCCC3)cc(O)c2[C@@H]2C[C@H](CO)CC[C@H]21` was run?
The Ki was 1 nM.

These compounds were tested against T1, Cannabinoid receptor 2 (Homo sapiens, UniProt P34972) (assay: Displacement of [3H]CP55940 from human CB2 expressed in HEK293 cell membrane assessed as inhibition constant incubated for 1 hr by TopCount scintillation counting method). Conditions: not given.
T1 sequence (P34972 whole entry): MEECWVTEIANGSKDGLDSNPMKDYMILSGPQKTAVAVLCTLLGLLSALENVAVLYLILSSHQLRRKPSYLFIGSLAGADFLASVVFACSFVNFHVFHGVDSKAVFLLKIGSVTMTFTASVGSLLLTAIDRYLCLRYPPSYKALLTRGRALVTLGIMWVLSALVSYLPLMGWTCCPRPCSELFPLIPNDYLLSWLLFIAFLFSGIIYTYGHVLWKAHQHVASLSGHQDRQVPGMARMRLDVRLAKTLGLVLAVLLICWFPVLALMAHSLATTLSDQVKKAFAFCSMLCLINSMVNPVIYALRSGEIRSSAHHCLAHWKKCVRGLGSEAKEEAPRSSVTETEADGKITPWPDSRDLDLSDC
Format: cell membranes
Outline: as §1

Which Ki does the source give for `CC1(C)Oc2cc(C3(CCCCCCCC#N)CCCC3)cc(O)c2[C@@H]2C[C@H](CN=[N+]=[N-])CC[C@H]21` here?
Its Ki is 0.3 nM.

`CC1(C)Oc2cc(C3(CCCCCCN=[N+]=[N-])CCCC3)cc(O)c2[C@@H]2C[C@H](CO)CC[C@H]21` was tested. Which Ki did it give?
The Ki was 0.8 nM.

`CC1(C)Oc2cc(C3(CCCCCCC#N)CCCC3)cc(O)c2[C@@H]2C[C@H](CO)CC[C@H]21` was tested. Which Ki did it give?
Its Ki is 1.4 nM.

Which Ki does the source give for `CCCCCCC(C)(C)c1cc(O)c2c(c1)OC(C)(C)[C@@H]1CC[C@@H](CO)C[C@@H]21` here?
The Ki was 2.1 nM.

These compounds were tested against Cannabinoid receptor 1 (Rattus norvegicus) (UniProt P20272) (assay: Displacement of [3H]CP55940 from rat brain membrane CB1 assessed as reduction in maximum binding capacity at 4 nM incubated for 1 hr by TopCount scintillation counting method relative to control). Conditions: not given.
Chain of Cannabinoid receptor 1 (Rattus norvegicus) (P20272 whole entry): as the sequence (P20272 whole entry) above
Format: cell membranes
Outline: (§2)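 Wash-resistant binding. […] Saturation binding used 25 μg protein, [³H]CP-55,940 at 0.5–23.8 nM and 4 μM unlabeled CP-55,940 for nonspecific binding, 1 h at 30 °C. Samples were filtered and counted by scintillation. Bmax came from one-site fits; % reduction was taken versus untreated control.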

`CC1(C)Oc2cc(C3(CCCCCCCC#N)CCCC3)cc(O)c2[C@@H]2C[C@H](CN=[N+]=[N-])CC[C@H]21` was tested. Which Activity did it give?
The Activity was “inactive”.

`CCCCCCC(C)(C)c1cc(O)c2c(c1)OC(C)(C)[C@@H]1CC[C@@H](CO)C[C@@H]21` was tested. Which Activity did it give?
Its Activity is “inactive”.

Same assay, conditions: filed as agonist

With `CC1(C)Oc2cc(C3(CCCCCCN=[N+]=[N-])CCCC3)cc(O)c2[C@@H]2C[C@H](CO)CC[C@H]21` as the compound, how does the Bmax read?
Its Bmax is 87%.

With `CC1(C)Oc2cc(C3(CCCCCCC#N)CCCC3)cc(O)c2[C@@H]2C[C@H](CO)CC[C@H]21` as the compound, how does the Bmax read?
The Bmax was 68%.

Each compound was assayed against T1, Cannabinoid receptor 2 (assay: Displacement of [3H]CP55940 from CB2 (unknown origin) assessed as reduction in maximum binding capacity at 4 nM incubated for 1 hr by TopCount scintillation counting method relative to control). Conditions: not given.
Outline: as §2

For `CC1(C)Oc2cc(C3(CCCCCCCC#N)CCCC3)cc(O)c2[C@@H]2C[C@H](CN=[N+]=[N-])CC[C@H]21`, which Activity is on record?
Its Activity is “inactive”.

Which Activity does the source give for `CCCCCCC(C)(C)c1cc(O)c2c(c1)OC(C)(C)[C@@H]1CC[C@@H](CO)C[C@@H]21` here?
Its Activity is “inactive”.

Same assay, conditions: filed as agonist

For `CC1(C)Oc2cc(C3(CCCCCCN=[N+]=[N-])CCCC3)cc(O)c2[C@@H]2C[C@H](CO)CC[C@H]21`, which Bmax is on record?
Its Bmax is 65%.

For `CC1(C)Oc2cc(C3(CCCCCCC#N)CCCC3)cc(O)c2[C@@H]2C[C@H](CO)CC[C@H]21`, which Bmax is on record?
The Bmax was 45%.

These compounds were tested against T2, Cannabinoid receptor 1 (Homo sapiens, UniProt P21554) (assay: Agonist activity at 3xHA tagged human CB1 receptor expressed in CHO-K1 cells assessed as reduction in forskolin-stimulated cAMP accumulation by measuring maximal efficacy incubated for 30 mins by cAMP assay relative to CP-55940). Conditions: filed as agonist.
T2 sequence (P21554 whole entry): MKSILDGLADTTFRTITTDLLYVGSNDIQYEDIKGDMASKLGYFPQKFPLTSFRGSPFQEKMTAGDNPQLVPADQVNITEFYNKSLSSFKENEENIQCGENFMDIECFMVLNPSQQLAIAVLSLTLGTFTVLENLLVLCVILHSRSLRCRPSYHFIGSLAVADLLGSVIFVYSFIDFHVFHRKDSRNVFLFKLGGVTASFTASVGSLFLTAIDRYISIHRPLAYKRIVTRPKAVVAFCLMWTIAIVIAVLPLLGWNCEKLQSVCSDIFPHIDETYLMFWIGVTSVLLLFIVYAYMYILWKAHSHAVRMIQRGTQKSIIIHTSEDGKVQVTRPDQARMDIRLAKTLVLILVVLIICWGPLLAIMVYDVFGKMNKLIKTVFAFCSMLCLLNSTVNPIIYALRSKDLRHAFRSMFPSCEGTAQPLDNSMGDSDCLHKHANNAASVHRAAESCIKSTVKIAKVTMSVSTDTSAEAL
Format: functional, cell-based
Outline: (§3)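 CHO-K1 cells stably expressing 3xHA-tagged CB1 or CB2, plated at 4000 cells/well in Opti-MEM with 1% FBS for 3 h at 37 °C. Cells cotreated with 25 μM RO-20-1724, 20 μM forskolin and agonist for 30 min at 37 °C, then lysed. cAMP read by HTRF (665/620 nm) after 1 h at room temperature in the dark. Data normalized to vehicle and 100 nM CP-55,940; three-parameter nonlinear regression; ≥4 experiments in duplicate.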

For `CC1(C)Oc2cc(C3(CCCCCCC#N)CCCC3)cc(O)c2[C@@H]2C[C@H](CO)CC[C@H]21`, which Emax is on record?
Its Emax is 112%.

The compounds below were run against T1, Cannabinoid receptor 2 (assay: Agonist activity at 3xHA tagged human CB2 receptor expressed in CHO-K1 cells assessed as reduction in forskolin-stimulated cAMP accumulation by measuring maximal efficacy incubated for 30 mins by cAMP assay relative to CP-55940). Conditions: filed as agonist.
Format: functional, cell-based
Outline: as §3

With `CC1(C)Oc2cc(C3(CCCCCCC#N)CCCC3)cc(O)c2[C@@H]2C[C@H](CO)CC[C@H]21` as the compound, how does the Emax read?
The Emax was 61%.

These compounds were tested against T2, Cannabinoid receptor 1 (assay: Agonist activity at 3xHA tagged human CB1 receptor expressed in CHO-K1 cells assessed as reduction in forskolin-stimulated cAMP accumulation incubated for 30 mins by cAMP assay). Conditions: not given.
Format: functional, cell-based

`CC1(C)Oc2cc(C3(CCCCCCC#N)CCCC3)cc(O)c2[C@@H]2C[C@H](CO)CC[C@H]21` was tested. Which EC50 did it give?
Its EC50 is 0.31 nM.

What follows are compounds tested against T1, Cannabinoid receptor 2 (assay: Agonist activity at 3xHA tagged human CB2 receptor expressed in CHO-K1 cells assessed as reduction in forskolin-stimulated cAMP accumulation incubated for 30 mins by cAMP assay). Conditions: not given.
Format: functional, cell-based

How did the EC50 turn out when `CC1(C)Oc2cc(C3(CCCCCCC#N)CCCC3)cc(O)c2[C@@H]2C[C@H](CO)CC[C@H]21` was run?
The EC50 was 0.96 nM.
